NadD block – inhibitors of S. aureus NadD, primary screen, biochemical, colorimetric, uHTS; Nicotinate-nucleotide adenylyltransferase NadD (Staphylococcus aureus N315); purified NadD enzyme, colorimetric absorbance read-out; inhibition, % at 20 µM; actives 0.78% (n = 360,000); AID 602399, 2012; in the data active = inhibition above about 26%
Rpn11 inh – Rpn11 (PSMD14) deubiquitinase inhibitors, primary screen, biochemical, fluorescence polarization, uHTS | inhibition, % at 20 µM | AID 588493, 2011 | human 26S proteasome, Ub4-pepOG fluorescence polarization; 20S core pre-blocked with epoxomicin | actives 0.59% (n = 360,000);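 active = inhibition at 20 µM, scaled to each plate's controls, above about 33%, limit read from the data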
Target sequence (O00487 whole entry, looked up): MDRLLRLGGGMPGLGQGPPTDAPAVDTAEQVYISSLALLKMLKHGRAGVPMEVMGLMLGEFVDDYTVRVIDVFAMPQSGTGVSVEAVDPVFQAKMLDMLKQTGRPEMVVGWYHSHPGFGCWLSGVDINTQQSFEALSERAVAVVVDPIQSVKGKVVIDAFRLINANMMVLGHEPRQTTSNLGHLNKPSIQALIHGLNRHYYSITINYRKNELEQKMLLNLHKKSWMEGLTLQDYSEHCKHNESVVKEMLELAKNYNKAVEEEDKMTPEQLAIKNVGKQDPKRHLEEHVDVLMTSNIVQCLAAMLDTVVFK
Rin1 Abl inh – inhibitors of Rin1-Abl protein binding, primary screen, biochemical, TR-FRET | inhibition, % at 7.35 µM | actives 0.4% (n = 360,000) | Tyrosine-protein kinase ABL1 (Homo sapiens) + Ras and Rab interactor 1 (Homo sapiens), … | AID 588664, 2011; in the data active = inhibition above about 5%, passing the limit was not always enough
Xi reactivation – activators of inactive X chromosome reactivation, primary screen, imaging, XiGFP fibroblasts, GFP high-content imaging, set 2. activation, % at 7.58 µM. actives 0.055% (n = 360,000). AID 743238, 2013. XiGFP mouse fibroblasts, % GFP-positive cells imaging, 3 d; cells co-treated with 5-aza-dC sensitizer; scaled so ellipticine positive control = 100%;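 active = mean normalized replicate activation at least 10% and every replicate at or above 10%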;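 note: 0% = median of on-plate neutral control wells and 100% = ellipticine 6 µM median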
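System: 68-5-11 XiGFP fibroblast line; Timing: 3 days compound exposure; Compound dosing: one concentration, pinned; Benchmarks: positive control ellipticine, 6 µM final; Buffer or medium: DMEM containing 5-aza-dC.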
ABHD5-PLIN5 inh – ABHD5-PLIN5 interaction inhibitors, primary screen, cell lysate, split luciferase complementation, luminescence | actives 0.78% (n = 360,000) | AID 602281, 2012 | Perilipin-5 (Homo sapiens) + 1-acylglycerol-3-phosphate O-acyltransferase ABHD5 (Homo … | Split G. princeps luciferase complementation, 4 h | inhibition, % at 4 µM;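 active = inhibition above the mean inhibition across every tested compound plus 3 SD, cut at about 22% in these data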;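 note: 0% = DMSO only wells and the 100% control is not disclosed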
ABHD5-PLIN5 conf – ABHD5-PLIN5 interaction inhibitors, confirmation, biochemical, luminescence. shares compounds with ABHD5-PLIN5 inh. inhibition, % at 4 µM. actives 67% (n = 2,200). AID 651612, 2012; in the data active = inhibition above about 23%;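 note: 0% = DMSO vehicle wells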
HNF4 split-luc – HNF4 dimerization inhibitors, counter-screen for ABHD5-PLIN5 interaction inhibitor project, biochemical, split-luciferase complementation, luminescence | AID 651674, 2012 | actives 77% (n = 2,200) | inhibition, % at 4 µM | shares compounds with ABHD5-PLIN5 inh;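 active = mean inhibition across replicate wells exceeding the computed hit threshold, cut at about 13% in these data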;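 note: light from luciferase halves that rejoin when HNF4 fusion proteins dimerize; 0% = DMSO only wells and the 100% control is not given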
Starred values were filed as active, the others as inactive; · = no result given. An excerpt weighted towards active compounds, which were near 1.9% of everything screened.

SMILES	NadD block	Rpn11 inh	Rin1 Abl inh	Xi reactivation	ABHD5-PLIN5 inh	ABHD5-PLIN5 conf	HNF4 split-luc
COc1ccc(C2CC(=O)C(CS(=O)(=O)c3ccccc3)C(=O)C2)cc1 (stereo unspecified)	7.7	5.6	4.5	0.0	41.5*	53.2*	102.0*
CN(C)c1ccc(/C=C/C(=O)c2ccc3c(c2)OCO3)cc1	3.4	·	-1.6	0.0	-0.9	·	·
O=C(C[C@@H]1CC[C@H](NC(=O)C2CC2)[C@@H](CO)O1)NCC1CC1	·	·	·	0.2	·	·	·
Cc1ccc(S(=O)(=O)N[C@@H](Cc2ccccc2)C(=O)CCl)cc1	-1.3	-5.0	2.7	0.0	53.0*	93.0*	89.7*
Cc1ccc(/C=C/C(=O)NCC2COc3ccccc3O2)o1 (stereo unspecified)	3.4	11.8	4.4	0.0	23.8*	49.3*	62.7*
CC1CCN(CCc2nc3cc(NC(=O)COc4ccc(Cl)cc4)ccc3n2C)CC1	-7.6	-3.0	0.5	0.0	23.2*	8.1	4.0
Cc1ccc(N/C(=C\C(=O)c2ccccc2)C(=O)O)cc1	3.8	-2.2	-3.5	0.0	92.8*	-0.1	5.7
CCCn1c(C)nc2c(c1=O)c1nc3ccccc3nc1n2CCC1=CCCCC1	3.4	7.5	1.6	·	12.0	·	·
O=[N+]([O-])c1ccc(/C=N/Nc2nc(N3CCCCC3)nc(N3CCCCC3)n2)cc1	7.9	1.2	0.2	0.0	-5.2	·	·
COc1ccccc1-c1cc(C(F)(F)F)nc(S(C)(=O)=O)n1	0.6	2.9	-3.0	·	43.6*	67.1*	86.5*
CN1C(=O)c2cc(NC(=O)C3CCC3)ccc2OC[C@H]2O[C@H](CC(=O)NCCc3ccncc3)CC[C@H]21	·	·	·	0.0	·	·	·
CC1=CC(=O)N(c2ccn(C)n2)C1=O	0.1	-1.4	-2.1	0.3	24.7*	36.2*	38.6*
Cc1ccc(/C=N/NC(=O)CSc2nc3ccccc3c(=O)n2-c2ccccc2)s1	-1.3	16.7	0.1	0.0	-2.8	·	·
Cn1c(=O)c2c([nH]c(=S)n2CCCc2ccccc2)n(C)c1=O	24.3	-2.3	-2.1	0.0	-9.7	·	·
CC(O)CNCCCOc1ccc(Cl)cc1C(C)(C)C (stereo unspecified)	-5.2	3.5	-3.4	-0.1	29.3*	10.9	5.9
CO[C@H]1CN(C)C(=O)c2ccc(NC(=O)Nc3ccccc3)cc2OC[C@H](C)N(C(C)=O)C[C@@H]1C	·	·	·	-0.5	·	·	·
C[C@H](CO)N1C[C@H](C)[C@@H](CN(C)S(=O)(=O)c2ccccc2)OCCCC[C@H](C)Oc2ccc(NC(=O)Nc3ccc(F)cc3)cc2C1=O	·	·	·	0.1	·	·	·
Oc1ccc(Cl)c2cccnc12	1.0	0.3	-1.1	-0.1	0.2	·	·
Oc1c(C(c2ccccc2)N2CCCCC2)ccc2ccccc12 (stereo unspecified)	16.3	0.4	-4.3	-0.1	37.6*	96.1*	47.7*
C[C@H]1CN([C@@H](C)CO)C(=O)c2c(c3ccccc3n2C)-c2ccccc2CO[C@@H]1CN(C)Cc1ccc(-c2ccccc2)cc1	·	·	·	0.4	·	·	·
N#CC1=C(Nc2ccccc2Cl)SC(c2ccncc2)NC1=O (stereo unspecified)	10.2	5.1	-1.9	0.0	-19.0	·	·
O=c1c(-c2ccco2)nc2ccccc2n1C(c1ccccc1)c1nc2ccccc2[nH]1 (stereo unspecified)	·	·	·	0.0	35.7*	28.0*	16.2*
O=C1CC(c2ccc(Cl)cc2)CC(=O)C1CS(=O)(=O)c1ccccc1 (stereo unspecified)	5.7	-0.2	4.2	0.1	25.4*	43.1*	82.8*
Cc1noc(C)c1S(=O)(=O)N(C)C[C@H]1Oc2ccc(NS(=O)(=O)c3ccc(Cl)cc3)cc2C(=O)N([C@@H](C)CO)C[C@H]1C	·	·	·	0.2	·	·	·
Cc1oc2c(c(=O)c1C)C(=O)CC(c1ccccc1)C2 (stereo unspecified)	-1.0	-3.4	1.1	·	-7.0	·	·
SMILES	NadD block	Rpn11 inh	Rin1 Abl inh	Xi reactivation	ABHD5-PLIN5 inh	ABHD5-PLIN5 conf	HNF4 split-luc
CCOC(=O)C(C(=O)OCC)C1OC(=O)c2cc3c(cc21)C(=O)OC3C(C(=O)OCC)C(=O)OCC (stereo unspecified)	-2.2	-4.2	1.5	0.0	31.7*	42.1*	28.0*
C=C[C@]1(C)C=C2C(=O)[C@@]3(O)OC(=O)[C@@]4(CCCC(C)(C)[C@H]34)[C@@]2(O)CC1	-1.1	-12.0	8.9	0.6	72.4*	61.3*	80.8*
Oc1ccccc1-c1cc(-c2ccco2)[nH]n1	0.1	13.9	-5.6	·	27.1*	13.6	14.5*
C#CCOc1c(/C=C\c2nc(O)c([N+](=O)[O-])c(=O)[nH]2)cc(Br)cc1OC	1.7	-2.4	-0.8	0.0	45.8*	83.0*	74.3*
COc1cccc(-c2nnc(SCC(=O)NCc3ccc4c(c3)OCO4)n2Cc2ccco2)c1	14.4	3.5	-5.1	·	28.3*	6.3	10.0
CCCC#Cc1ccc([C@@H]2[C@H](CO)N3C(=O)CN(C(=O)c4ccccn4)C[C@@H]23)cc1	·	·	·	0.2	·	·	·
N#C/C(=C/c1ccco1)C(N)=S	2.8	14.9	-1.1	-0.1	-4.9	·	·
Cc1ccc(-c2cc(C(F)F)nc(S(C)(=O)=O)n2)cc1	-6.2	-6.0	-3.0	0.1	24.6*	45.4*	51.3*
O=C1CCCC(=O)C1CS(=O)(=O)c1ccccc1	-6.0	5.0	-0.7	0.7	40.7*	46.0*	97.8*
